pIC50: −log10 of the molar value.
Key:
1A9/ptx-22 [1] = experiment: (§1) Inhibitory concentration against beta-tubulin mutant 1A9PTX22 cell line; assay type: functional, cell-based; conditions: Homo sapiens
1A9/ptx-22 [2] = experiment: as §1; assay type: functional, cell-based; conditions: Homo sapiens; remark: listed apart in the source
1A9/ptx-10 [3] = experiment: (§2) Inhibitory concentration against beta-tubulin mutant 1A9PTX10 cell growth; assay type: functional, cell-based; conditions: Homo sapiens
1A9 = experiment: Inhibitory concentration against ovarian carcinoma 1A9 cell growth; assay type: functional, cell-based; conditions: Homo sapiens
1A9/ptx-10 [4] = experiment: as §2; assay type: functional, cell-based; conditions: Homo sapiens; remark: listed apart in the source
OVCAR-3 = experiment: Cytotoxicity by measuring inhibitory concentration against ovcar-3 tumor cell line; assay type: functional, cell-based, Homo sapiens
[5] = molecular target: Tubulin beta-4B chain (Homo sapiens) (UniProt P68371); experiment: Percent […] of tubulin by the compound; assay type: functional
In short: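 Tubulin polymerization was read as percent polymerization, with test drug at 100 µM and a 90 min incubation.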

Somatostatin receptor = experiment: Binding affinity for SRIF (somatostatin) receptor; assay type: protein assay
Nucleic Acid = experiment: Binding affinity towards DNA extracted from MOLT-4 cells; assay type: cell-free; conditions: Homo sapiens
Bacteria = experiment: Minimum inhibitory concentration against bacterial strains; assay type: functional

Tubulin beta-4B chain (Homo sapiens), sequence (P68371 whole entry): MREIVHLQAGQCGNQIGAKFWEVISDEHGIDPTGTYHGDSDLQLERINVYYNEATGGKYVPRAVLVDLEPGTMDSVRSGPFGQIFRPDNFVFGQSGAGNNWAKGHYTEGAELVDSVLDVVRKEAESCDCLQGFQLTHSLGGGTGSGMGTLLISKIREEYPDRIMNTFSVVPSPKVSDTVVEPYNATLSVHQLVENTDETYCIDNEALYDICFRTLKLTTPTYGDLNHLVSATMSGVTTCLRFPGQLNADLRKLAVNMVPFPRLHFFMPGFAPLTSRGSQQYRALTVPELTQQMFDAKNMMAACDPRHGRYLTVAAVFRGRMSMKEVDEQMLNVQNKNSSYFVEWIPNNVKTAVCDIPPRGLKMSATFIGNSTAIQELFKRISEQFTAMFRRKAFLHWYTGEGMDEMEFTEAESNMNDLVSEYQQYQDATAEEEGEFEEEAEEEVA

C/C(=C\c1csc(C)n1)[C@@H]1C[C@@H]2C[C@@]2(C)CCC[C@H](C)[C@H](O)[C@@H](C)C(=O)C(C)(C)CCC(=O)O1
pIC50 (1A9/ptx-22 [1]): 8.30
pIC50 (1A9/ptx-22 [2]): 8.30
pIC50 (1A9/ptx-10 [3]): 7.28
pIC50 (1A9): 7.82
pIC50 (1A9/ptx-10 [4]): 7.28

CSc1nc(/C=C(\C)[C@@H]2C[C@@H]3O[C@]3(C)CCC[C@H](C)[C@H](O)[C@@H](C)C(=O)C(C)(C)[C@@H](O)CC(=O)O2)cs1
pIC50 (1A9/ptx-22 [1]): 9.60
pIC50 (1A9/ptx-22 [2]): 9.60
pIC50 (1A9/ptx-10 [3]): 9.59
pIC50 (1A9): 9.77
pIC50 (1A9/ptx-10 [4]): 9.59

CC(=O)OC1C(=O)[C@@]2(C)[C@H]([C@H](OC(=O)c3ccco3)[C@]3(O)C[C@H](OC(=O)[C@H](O)[C@@H](NC(=O)c4ccccc4)c4ccccc4)C(C)=C1C3(C)C)[C@]1(OC(C)=O)CO[C@@H]1C[C@@H]2O (stereo not given in full)
pIC50 (OVCAR-3; Homo sapiens, OVCAR-3): 7.35
pIC50 (OVCAR-3; ovcar-3): 7.35

C/C(=C\c1cccc(C)n1)[C@@H]1C[C@@H]2O[C@]2(C)CCC[C@H](C)[C@H](O)[C@@H](C)C(=O)C(C)(C)[C@@H](O)CC(=O)O1
pIC50 (1A9/ptx-22 [1]): 7.74
pIC50 (1A9/ptx-22 [2]): 7.74
pIC50 (1A9/ptx-10 [3]): 7.14
pIC50 (1A9): 8.05
TP [5]: 45%
pIC50 (1A9/ptx-10 [4]): 7.14

CSc1nc(/C=C(\C)[C@@H]2C/C=C\CCC[C@H](C)[C@H](O)[C@@H](C)C(=O)C(C)(C)[C@@H](O)CC(=O)O2)cs1
pIC50 (1A9/ptx-22 [1]): 7.55
pIC50 (1A9/ptx-22 [2]): 7.55
pIC50 (1A9/ptx-10 [3]): 7.66
pIC50 (1A9): 8.05
TP [5]: 92%
pIC50 (1A9/ptx-10 [4]): 7.66

C/C(=C\c1ccc(C)cn1)[C@@H]1C[C@@H]2C[C@@H]2CCC[C@H](C)[C@H](O)[C@@H](C)C(=O)C(C)(C)[C@@H](O)CC(=O)O1
pIC50 (1A9/ptx-22 [1]): 8.37
pIC50 (1A9/ptx-22 [2]): 8.37
pIC50 (1A9/ptx-10 [3]): 7.72
pIC50 (1A9): 8.60
pIC50 (1A9/ptx-10 [4]): 7.72

NCCCCCOCC1CC(OCc2ccccc2)C(OCc2ccccc2)C(OCCc2cc3ccccc3[nH]2)O1 (stereo not given)
IC50 (Somatostatin receptor): 47000 nM

NCCCCCOCC1OC(OCCc2cc3ccccc3[nH]2)C(OCc2ccccc2)CC1OCc1ccccc1 (stereo not given)
IC50 (Somatostatin receptor): 8400 nM

CCNC1COC(OC2C(OC)OC(C)C(NOC3CC(O)C(SC(=O)c4c(C)c(F)c(OC5OC(C)C(O)C(OC)C5O)c(OC)c4OC)C(C)O3)C2O)CC1OC (stereo not given)
K obs (Nucleic Acid): 44 µM

CCNC1COC(OC2C(OC)OC(C)C(NOC3CC(O)C(SC(=O)c4c(C)c(I)c(OC5OC(C)C(O)C(OC)C5O)c(OC)c4OC)C(C)O3)C2O)CC1OC (stereo not given)
K obs (Nucleic Acid): 4.1 µM

C/C(=C\c1csc(C)n1)[C@@H]1C[C@@H]2C[C@H]2CCC[C@H](C)[C@H](O)[C@@H](C)C(=O)C(C)(C)CCC(=O)O1
pIC50 (1A9/ptx-22 [1]): 8.33
pIC50 (1A9/ptx-22 [2]): 8.33
pIC50 (1A9/ptx-10 [3]): 7.76
pIC50 (1A9): 8.00
pIC50 (1A9/ptx-10 [4]): 7.76

OCCCCCCNCC1OC(OCCc2cc3ccccc3[nH]2)C(OCc2ccccc2)CC1OCc1ccccc1 (stereo not given)
IC50 (Somatostatin receptor): 34000 nM

CCNC1COC(OC2C(OC)OC(C)C(NOC3CC(O)C(SC(=O)c4c(C)c(Br)c(OC5OC(C)C(O)C(OC)C5O)c(OC)c4OC)C(C)O3)C2O)CC1OC (stereo not given)
K obs (Nucleic Acid): 10 µM

C/C(=C\c1ncccc1C)[C@@H]1C[C@@H]2O[C@]2(C)CCC[C@H](C)[C@H](O)[C@@H](C)C(=O)C(C)(C)[C@@H](O)CC(=O)O1
pIC50 (1A9/ptx-22 [1]): < 6.52
pIC50 (1A9/ptx-22 [2]): < 6.52
pIC50 (1A9/ptx-10 [3]): < 6.52
pIC50 (1A9): < 6.52
TP [5]: 0%
pIC50 (1A9/ptx-10 [4]): < 6.52

C/C(=C\c1cc(C)ccn1)[C@@H]1C[C@@H]2O[C@]2(C)CCC[C@H](C)[C@H](O)[C@@H](C)C(=O)C(C)(C)[C@@H](O)CC(=O)O1
pIC50 (1A9/ptx-22 [1]): 10.00
pIC50 (1A9/ptx-22 [2]): 10.00
pIC50 (1A9/ptx-10 [3]): 9.44
pIC50 (1A9): 10.00
TP [5]: 90.3%
pIC50 (1A9/ptx-10 [4]): 9.44

Cc1cccc(C)c1SSCCNC(=O)/C(Cc1cccc(Br)c1)=N/O
MIC (Bacteria): 0.11 ug m/L

C/C(=C\c1csc(C)n1)[C@@H]1C[C@@H]2O[C@]2(C)CCC[C@H](C)[C@H](O)[C@@H](C)C(=O)C(C)(C)[C@@H](O)CC(=O)O1 [PATUPILONE]
pIC50 (1A9/ptx-22 [1]): 9.51
pIC50 (1A9/ptx-22 [2]): 9.51
pIC50 (1A9/ptx-10 [3]): 9.00
pIC50 (1A9): 9.89
TP [5]: 98%
pIC50 (1A9/ptx-10 [4]): 9.00

OCCCCCCNCC1OC(OCCc2cc3ccccc3[nH]2)C(OCc2ccccc2)C(OCc2ccccc2)C1OCc1ccccc1 (stereo not given)
IC50 (Somatostatin receptor): 5100 nM

CCNC1COC(OC2C(O[C@H]3C#C/C=C\C#C[C@@](C)(O)C(=C/CSSSC)/C3=C(\NC(=O)OC)C(C)=O)OC(C)C(NOC3CC(O)C(SC(=O)c4c(C)c(I)c(OC5OC(C)C(O)C(OC)C5O)c(OC)c4OC)C(C)O3)C2O)CC1OC (stereo not given in full)
K obs (Nucleic Acid): 0.135 µM

C/C(=C\c1csc(C)n1)[C@@H]1C[C@@H]2O[C@@H]2CCC[C@H](C)[C@H](O)[C@@H](C)C(=O)C(C)(C)[C@@H](O)CC(=O)O1 [EPOTHILONE A]
pIC50 (1A9/ptx-22 [1]): 8.23
pIC50 (1A9/ptx-22 [2]): 8.23
pIC50 (1A9/ptx-10 [3]): 7.70
pIC50 (1A9): 8.66
TP [5]: 76%
pIC50 (1A9/ptx-10 [4]): 7.70

OCCCCCNCC1OC(OCCc2cc3ccccc3[nH]2)C(OCc2ccccc2)C(OCc2ccccc2)C1OCc1ccccc1 (stereo not given)
IC50 (Somatostatin receptor): 14000 nM

C/C(=C\c1ccc(C)cn1)[C@@H]1C[C@@H]2O[C@]2(C)CCC[C@H](C)[C@H](O)[C@@H](C)C(=O)C(C)(C)[C@@H](O)CC(=O)O1
pIC50 (1A9/ptx-22 [1]): 9.82
pIC50 (1A9/ptx-22 [2]): 9.82
pIC50 (1A9/ptx-10 [3]): 9.22
pIC50 (1A9): 9.82
TP [5]: 92%
pIC50 (1A9/ptx-10 [4]): 9.22

NCCCCCOCC1OC(OCCc2cc3ccccc3[nH]2)CC(OCc2ccccc2)C1OCc1ccccc1 (stereo not given)
IC50 (Somatostatin receptor): 35000 nM

Reference: ChEMBL document CHEMBL1143652, “Joys of molecules. 2. Endeavors in chemical biology and medicinal chemistry” (J Med Chem, 2005)
